Compound activity deposited in PubChem BioAssay by Johns Hopkins Ion Channel Center.
This is a sample that favours compounds with a hit; in the whole collection about 3.8% have one here.
KCNQ1 block: inhibitors of human KCNQ1 potassium channel; P51787; CHO-K1 KCNQ1, FluxOR thallium flux fluorescence; stronger effect = higher value; B-score at 10 µM; 1.3% of 310,000 active; AID 2642;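 active = compounds whose thallium flux B-score, printed positive for inhibition, exceeds three library SD while starting fluorescence stays within three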;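 note: channel opened by potassium depolarization with thallium stimulus after 20 min compound exposure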
Kir21 inh: blocks the mouse Kir2.1 inward-rectifier potassium channel. B-score at 10 µM. AID 1672. HEK293-Kir2.1, FluxOR thallium flux fluorescence; stronger effect = lower value. 0.85% of 310,000 active;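 active = fluorescence ratio B-score at or below minus 3 SD of library scores, with starting-brightness B-score within 2 SD, cut at about -4.2 in these data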;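 note: channel flux triggered by added potassium and thallium sulfate stimulus; B-score of peak minus minimum fluorescence over baseline after thallium stimulus; more negative B-score means stronger Kir2.1 block with less thallium influx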
KCNQ1 pot: human KCNQ1 channel potentiation or activation; P51787; CHO-K1 KCNQ1, thallium flux FluxOR fluorescence; stronger effect = higher value; B-score at 10 µM; 0.35% of 310,000 active;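 active = fluorescence ratio B-score, a plate-corrected score, at least three library SD, with initial intensity B-score within 5 SD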
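System: Stable KCNQ1 CHO-K1 line | Incubation: 90 min dye loading and 20 min compound exposure, both at room temperature | Measure: Ratio B score | Medium: Assay buffer for compound exposure, DMSO matched across wells | Compound dosing: Single-concentration screen | Probe or stimulus: K+/Tl+ depolarizing stimulus | Measured by: Kinetic FluxOR fluorescence, 10 s baseline plus 110 s post-stimulus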
KCNK3 block: human KCNK3 channel inhibition, primary screen | B-score at 10 µM | AID 602410 | O14649 | 0.84% of 340,000 active | CHO-KCNK3 thallium flux, FluxOR fluorescence; stronger effect = lower value;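 active = B-score under library mean minus 4 SD, starting fluorescence ratio at most library mean plus 5 SD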;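 note: more negative B-score means stronger inhibition of thallium flux through KCNK3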
Target sequence (O14649 whole entry, looked up): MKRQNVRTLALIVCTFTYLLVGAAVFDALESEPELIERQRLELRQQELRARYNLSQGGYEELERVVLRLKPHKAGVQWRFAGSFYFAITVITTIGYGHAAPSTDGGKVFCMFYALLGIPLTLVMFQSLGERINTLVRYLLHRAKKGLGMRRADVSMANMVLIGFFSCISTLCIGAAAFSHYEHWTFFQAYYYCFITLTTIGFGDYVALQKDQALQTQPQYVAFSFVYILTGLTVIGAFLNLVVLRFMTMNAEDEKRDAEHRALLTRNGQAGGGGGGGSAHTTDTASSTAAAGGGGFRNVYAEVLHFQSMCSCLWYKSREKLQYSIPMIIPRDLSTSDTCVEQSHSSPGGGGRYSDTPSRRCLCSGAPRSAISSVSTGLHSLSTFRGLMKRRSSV
hERG rescue: hERG (human) protection from proarrhythmic block. CHO-hERG, FluxOR thallium flux, dofetilide IC70 present. 0.51% of 310,000 active. activation (rescue from dofetilide block), less the hit threshold, % at 10 µM. Q12809;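 active = activation above the mean of controls blocked by dofetilide plus 5 SD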;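 note: thallium influx through hERG after potassium depolarization seen as dye fluorescence rise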
KCNK9 inh: human KCNK9 channel inhibition | 1.2% of 310,000 active | B-score at 10 µM | Q9NPC2 | HEK293 KCNK9, FluxOR thallium flux fluorescence; stronger effect = lower value;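 active = ratio B-score over 3 SD below the library mean, with starting fluorescence within 5 SD of its mean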;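 note: negative B-score means less thallium flux so channel inhibition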
Target sequence (Q9NPC2 whole entry, looked up): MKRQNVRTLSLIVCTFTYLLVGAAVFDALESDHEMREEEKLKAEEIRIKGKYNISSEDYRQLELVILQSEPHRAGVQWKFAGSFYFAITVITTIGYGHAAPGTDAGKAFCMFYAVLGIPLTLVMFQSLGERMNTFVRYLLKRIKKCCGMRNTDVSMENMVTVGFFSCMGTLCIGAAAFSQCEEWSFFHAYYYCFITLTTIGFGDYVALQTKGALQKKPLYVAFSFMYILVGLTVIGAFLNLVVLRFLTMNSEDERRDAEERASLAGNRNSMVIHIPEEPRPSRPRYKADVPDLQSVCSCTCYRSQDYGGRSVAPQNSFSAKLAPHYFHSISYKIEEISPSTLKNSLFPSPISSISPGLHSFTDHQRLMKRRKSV
KCNQ1 block val: human KCNQ1 channel inhibition, validation assay; shares compounds with KCNQ1 block; KCNQ1 cell line, FluxOR thallium flux fluorescence; inhibition, % at 10 µM; 93% of 1,600 active; AID 588353;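 active = primary screen active, with duplicate mean exceeding buffer control mean plus 3 SD of buffer wells, cut at about 28% in these data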;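 note: 0% = buffer control ratio and 100% = XE991 inhibitor control ratio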
CHO Tl flux: counter-screen for KCNQ1 inhibitors: effect in parental CHO cells; 21% of 1,600 active; shares compounds with KCNQ1 block; parental CHO-K1, FluxOR thallium flux fluorescence ratio; stronger effect = lower value; zero means no signal rise above baseline; fluorescence ratio (Tl flux) at 10 µM;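 active = mean of duplicate thallium-flux fluorescence ratios in parental host cells more than 5 SD below the buffer control mean, cut at about 0.38 in these data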;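 note: ratio is peak minus minimum fluorescence divided by baseline fluorescence; actives read low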
KCNQ1 ephys val: human KCNQ1 inhibition validated by electrophysiology. shares compounds with KCNQ1 block. KCNQ1-CHO cells, automated patch clamp current. calls only at 10 µM. 20% of 490 active;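 active = KCNQ1 current drop exceeding 3 SD of negative control wells, seen in both duplicate runs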;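 note: steady state current during a 2 s step from -80 to +40 mV; negative values mean current inhibition and positive values mean potentiation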
KCNQ2 spec: selectivity of KCNQ1 inhibitors: inhibition of rat KCNQ2 channel; shares compounds with KCNQ1 block; inhibition, % at 10 µM; 71% of 1,600 active; KCNQ2 cells, FluxOR thallium flux fluorescence; AID 651746;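 active = mean percent inhibition of the KCNQ2 thallium signal more than 5 SD above the buffer-only control wells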;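 note: KCNQ2 expressed in CHO cells; 0% = buffer control wells and 100% = XE-991 inhibitor control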
KCNQ1-KCNE1 inh: human KCNQ1/KCNE1 inhibition in KCNQ1 specificity screen | KCNQ1/KCNE1 cells, FluxOR thallium flux fluorescence | 77% of 1,600 active | inhibition, % at 10 µM | AID 652147 | shares compounds with KCNQ1 block;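 active = mean percent inhibition of duplicate wells above the buffer-only control mean plus 3 SD of those controls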;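 note: 0% = buffer only wells and 100% = XE-991 inhibitor control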
* hit, by the source's call.

Screening COc1ccc(/C=N/NC(=O)c2cccc(NC(=O)c3ccccc3Cl)c2)cc1 returned KCNQ1 block inactive, Kir21 inh -0.95, KCNQ1 pot inactive, KCNK3 block inactive, hERG rescue -7.3 and KCNK9 inh inactive.
CC1=CC(C/C(C)=C/COc2ccc3ccc(=O)oc3c2)OC1=O (stereo not drawn) was read as KCNQ1 block inactive, Kir21 inh 0.12, KCNQ1 pot inactive, KCNK3 block inactive, hERG rescue -10.2 and KCNK9 inh inactive.
CCC(=O)N(Cc1ccco1)c1nc(C(=O)Nc2ccc(Cl)cc2)c(C)s1 was read as KCNQ1 block 9*, Kir21 inh -0.29, KCNQ1 pot inactive, KCNK3 block inactive, hERG rescue -13.6, KCNK9 inh inactive, KCNQ1 block val 87.5*, CHO Tl flux 0.454, KCNQ2 spec 63.3%* and KCNQ1-KCNE1 inh 111.0%*.
`Cc1c2ccccc2nc2c(F)c(NCCO)c(F)c(F)c12` gave KCNQ1 block 6*, Kir21 inh -12.4, KCNQ1 pot inactive, KCNK3 block inactive, hERG rescue -23.7, KCNK9 inh inactive, KCNQ1 block val 177.5*, CHO Tl flux 0.151*, KCNQ2 spec inactive and KCNQ1-KCNE1 inh inactive.
Screening COc1ccc(S(=O)(=O)n2nc(-n3c(C)ccc3C)c3c(F)cccc32)cc1OC returned KCNQ1 block 9*, Kir21 inh -0.95, KCNQ1 pot inactive, KCNK3 block inactive, hERG rescue -9.0, KCNK9 inh inactive, KCNQ1 block val 124.5*, CHO Tl flux 0.403, KCNQ1 ephys val inactive, KCNQ2 spec 106.7%* and KCNQ1-KCNE1 inh 138.0%*.
`CC1CN(C(=O)C(C)Sc2nc3ccccc3s2)CC(C)O1` (stereo not drawn) gave KCNQ1 block inactive, Kir21 inh 0.07, KCNQ1 pot inactive, KCNK3 block inactive, hERG rescue -6.1 and KCNK9 inh inactive.
Screening CCOC(=O)N1CCN(CC(O)COc2ccccc2C(C)C)CC1 (stereo not drawn) returned KCNQ1 block inactive, Kir21 inh 0.17, KCNQ1 pot inactive, KCNK3 block inactive, hERG rescue -5.9 and KCNK9 inh inactive.
CN(C)CCCN(C(=O)c1ccc(S(=O)(=O)N2CCOCC2)cc1)c1nc2ccc(F)cc2s1 was read as KCNQ1 block inactive, Kir21 inh -0.58, KCNQ1 pot inactive, KCNK3 block inactive, hERG rescue -8.4 and KCNK9 inh inactive.
For CCOC(=O)N1CCN(c2nc3ccccc3nc2C(C#N)S(=O)(=O)c2ccc(C)cc2)CC1 (stereo not drawn) the results were KCNQ1 block 9*, Kir21 inh -0.03, KCNQ1 pot inactive, KCNK3 block inactive, hERG rescue -9.8, KCNK9 inh inactive, KCNQ1 block val 61.0*, CHO Tl flux 0.511, KCNQ2 spec inactive and KCNQ1-KCNE1 inh 50.5%*.
Screening Cc1ccc(Cl)cc1N1CCN(C(=O)c2ccc(CN3CCOCC3)cc2)CC1 returned KCNQ1 block inactive, Kir21 inh -1.61, KCNQ1 pot inactive, KCNK3 block inactive, hERG rescue -2.9 and KCNK9 inh inactive.
CCCCCOc1ccc(Br)cc1CSC(=N)N was read as KCNQ1 block 9*, Kir21 inh -12.1*, KCNQ1 pot inactive, KCNK3 block inactive, hERG rescue -27.2, KCNK9 inh inactive, KCNQ1 block val 125.0*, CHO Tl flux 0.369*, KCNQ2 spec 86.3%* and KCNQ1-KCNE1 inh 94.5%*.
`CCn1c(SCC(=O)Nc2nc(-c3ccc(C)cc3)cs2)nnc1-c1ccccc1` gave KCNQ1 block inactive, Kir21 inh -0.01, KCNQ1 pot inactive, KCNK3 block inactive, hERG rescue -4.1 and KCNK9 inh inactive.
Screening COc1ccccc1NC(=O)N(Cc1ccccc1)c1ccccn1 returned KCNQ1 block 7*, Kir21 inh -0.77, KCNQ1 pot inactive, KCNK3 block inactive, hERG rescue -6.7, KCNK9 inh inactive, KCNQ1 block val 95.0*, CHO Tl flux 0.424, KCNQ1 ephys val inactive, KCNQ2 spec 85.0%* and KCNQ1-KCNE1 inh 101.5%*.
`CCOC(=O)C(C(=O)OCC)c1cc(Br)c2noc3c2c1C(=O)c1ccccc1-3` gave KCNQ1 block 16*, Kir21 inh -4.65, KCNQ1 pot inactive, KCNK3 block inactive, hERG rescue -26.4, KCNK9 inh inactive, KCNQ1 block val 183.0*, CHO Tl flux 0.148*, KCNQ2 spec inactive and KCNQ1-KCNE1 inh inactive.
Screening COc1ccc(N(Cc2cc3cccc(C)c3[nH]c2=O)S(=O)(=O)c2ccc(OC)cc2)cc1 returned KCNQ1 block inactive, Kir21 inh 0.53, KCNQ1 pot inactive, KCNK3 block inactive, hERG rescue -4.2 and KCNK9 inh inactive.
Screening C=CCNc1nc2ccccc2nc1NS(=O)(=O)c1ccc(Br)cc1 returned KCNQ1 block 7*, Kir21 inh 0.73, KCNQ1 pot inactive, KCNK3 block inactive, hERG rescue -2.7, KCNK9 inh inactive, KCNQ1 block val 70.5*, CHO Tl flux 0.514, KCNQ2 spec 59.0%* and KCNQ1-KCNE1 inh inactive.
For O=S(=O)(c1cccc2cccnc12)N1CCN(Cc2ccccc2)CC1 the results were KCNQ1 block inactive, Kir21 inh -0.41, KCNQ1 pot inactive, KCNK3 block inactive, hERG rescue -11.5 and KCNK9 inh inactive.
`Cc1ccc(NC(=O)CSc2ncnc3ccccc23)cc1S(=O)(=O)N1CCCCCC1` gave KCNQ1 block 6*, Kir21 inh 1.37, KCNQ1 pot inactive, KCNK3 block inactive, hERG rescue -12.5, KCNK9 inh inactive, KCNQ1 block val 117.5*, CHO Tl flux 0.396, KCNQ1 ephys val inactive, KCNQ2 spec 126.7%* and KCNQ1-KCNE1 inh 106.5%*.
For CN1CCN(S(=O)(=O)c2ccc(NC(=O)Nc3cccc(Cl)c3)cc2)CC1 the results were KCNQ1 block 11*, Kir21 inh 0.76, KCNQ1 pot inactive, KCNK3 block inactive, hERG rescue -21.3, KCNK9 inh inactive, KCNQ1 block val 62.0*, CHO Tl flux 0.475, KCNQ2 spec 65.3%* and KCNQ1-KCNE1 inh inactive.
